In brackets after ≈: the same amount, converted by molar mass.
How the values were obtained:
Candida tropicalis [1] = experiment: Antifungal activity against Candida tropicalis ATCC 750 by broth microdilution assay; type: functional
In short: (§1)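 CLSI M27-A3 broth microdilution. Compounds diluted to 1 mg/ml in 1% DMSO. Fluconazole (1 mg/ml) served as positive control, 1% DMSO as vehicle control, with media and culture controls. Triplicate at each concentration, repeated thrice. Inocula came from YPDA stocks subcultured in broth for 48 h at 37 °C.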

Candida albicans [2] = experiment: Inhibition of ergosterol biosynthesis in Candida albicans 2367 assessed as ergosterol content at MIC after 16 hrs by spectrophotometer analysis; type: functional; set-up: scale not given: the % may be the effect or the level left
In short: (§2)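 Cells were pelleted and washed, and wet weight taken. Pellets were saponified in 25% alcoholic KOH at 85 °C for 1 h. Sterols were extracted into n-heptane/water. Ergosterol content is expressed relative to untreated control cells.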

Candida albicans [3] = experiment: Inhibition of ergosterol biosynthesis in Candida albicans 2323 assessed as ergosterol content at 1/2 MIC after 16 hrs by spectrophotometer analysis; type: functional; set-up: scale not given: the % may be the effect or the level left; in short: as §2
Candida tropicalis [4] = experiment: Antifungal activity against clinical isolates of Candida tropicalis 2356 by broth microdilution assay; type: functional; in short: as §1
Candida tropicalis [5] = experiment: Antifungal activity against clinical isolates of Candida tropicalis 2356 at half MIC after 48 hrs by disc diffusion assay; type: functional
In short: (§3)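 Cells (10^3 cells ml−1) grown in YPD were mixed into molten agar (~40 °C) and poured into 100-mm plates. Filter discs (4 mm) were spotted with 10 µl of compound at 1/2 × MIC, MIC or 2 × MIC. Fluconazole and 1% DMSO were the controls. Plates were incubated at 37 °C for 48 h and inhibition zone diameters recorded in mm.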

Candida tropicalis [6] = experiment: Antifungal activity against Candida tropicalis ATCC 750 at MIC after 48 hrs by disc diffusion assay; type: functional; in short: as §3
Candida albicans [7] = experiment: Inhibition of ergosterol biosynthesis in Candida albicans 2367 assessed as ergosterol content at 1/2 MIC after 16 hrs by spectrophotometer analysis; type: functional; set-up: scale not given: the % may be the effect or the level left; in short: as §2
Candida tropicalis [8] = experiment: Antifungal activity against clinical isolates of Candida tropicalis 2029 at 2 times MIC after 48 hrs by disc diffusion assay; type: functional; in short: as §3
Candida tropicalis [9] = experiment: Antifungal activity against clinical isolates of Candida tropicalis 2029 at MIC after 48 hrs by disc diffusion assay; type: functional; in short: as §3
Candida albicans [10] = experiment: Antifungal activity against clinical isolates of Candida albicans 2323 by broth microdilution assay; type: functional; in short: as §1
Candida tropicalis [11] = experiment: Antifungal activity against Candida tropicalis ATCC 750 at 2 times MIC after 48 hrs by disc diffusion assay; type: functional; in short: as §3
Candida albicans [12] = experiment: Cytotoxicity against Candida albicans ATCC 10261 at MIC after 24 hrs by WST1 assay; type: functional
In short: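 Candida cells were exposed to MIC and sub-MIC levels for 24 h in microplates, then to WST-1/CEC dye for 30 min at 37 °C. Plates were shaken 1 min and the reaction stopped with 1% SDS. Formazan was read at 450 nm. % cytotoxicity = 100 × (cell control − experimental)/cell control. Triplicates, mean ± SD.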

Candida albicans [13] = experiment: Antifungal activity against clinical isolates of Candida albicans 2779 at half MIC after 48 hrs by disc diffusion assay; type: functional; in short: as §3
Candida albicans [14] = experiment: Antifungal activity against Candida albicans ATCC 10261 at MIC after 48 hrs by disc diffusion assay; type: functional; in short: as §3
Candida albicans [15] = experiment: Antifungal activity against clinical isolates of Candida albicans 2323 at 2 times MIC after 48 hrs by disc diffusion assay; type: functional; in short: as §3
Candida tropicalis [16] = experiment: Inhibition of ergosterol biosynthesis in Candida tropicalis 2029 assessed as ergosterol content at MIC after 16 hrs by spectrophotometer analysis; type: functional; set-up: scale not given: the % may be the effect or the level left; in short: as §2
Candida albicans [17] = experiment: Antifungal activity against clinical isolates of Candida albicans 2367 at MIC after 48 hrs by disc diffusion assay; type: functional; in short: as §3
Candida tropicalis [18] = experiment: Antifungal activity against clinical isolates of Candida tropicalis 2029 at half MIC after 48 hrs by disc diffusion assay; type: functional; in short: as §3
Candida tropicalis [19] = experiment: Inhibition of ergosterol biosynthesis in Candida tropicalis 2356 assessed as ergosterol content at MIC after 16 hrs by spectrophotometer analysis; type: functional; set-up: scale not given: the % may be the effect or the level left; in short: as §2
Candida albicans [20] = experiment: Inhibition of ergosterol biosynthesis in Candida albicans 2323 assessed as ergosterol content at MIC after 16 hrs by spectrophotometer analysis; type: functional; set-up: scale not given: the % may be the effect or the level left; in short: as §2
Candida albicans [21] = experiment: Antifungal activity against clinical isolates of Candida albicans 2779 by broth microdilution assay; type: functional; in short: as §1
Candida tropicalis [22] = experiment: Antifungal activity against clinical isolates of Candida tropicalis 2356 at MIC after 48 hrs by disc diffusion assay; type: functional; in short: as §3
Candida albicans [23] = experiment: Antifungal activity against Candida albicans ATCC 10261 at 2 times MIC after 48 hrs by disc diffusion assay; type: functional; in short: as §3
Candida albicans [24] = experiment: Antifungal activity against clinical isolates of Candida albicans 2367 at half MIC after 48 hrs by disc diffusion assay; type: functional; in short: as §3
Candida tropicalis [25] = experiment: Inhibition of ergosterol biosynthesis in Candida tropicalis ATCC 750 assessed as ergosterol content at 1/2 MIC after 16 hrs by spectrophotometer analysis; type: functional; set-up: scale not given: the % may be the effect or the level left; in short: as §2
Candida albicans [26] = experiment: Antifungal activity against clinical isolates of Candida albicans 2367 at 2 times MIC after 48 hrs by disc diffusion assay; type: functional; in short: as §3
Candida albicans [27] = experiment: Inhibition of ergosterol biosynthesis in Candida albicans ATCC 10261 assessed as ergosterol content at MIC after 16 hrs by spectrophotometer analysis; type: functional; set-up: scale not given: the % may be the effect or the level left; in short: as §2
Candida albicans [28] = experiment: Inhibition of ergosterol biosynthesis in Candida albicans 2779 assessed as ergosterol content at 1/2 MIC after 16 hrs by spectrophotometer analysis; type: functional; set-up: scale not given: the % may be the effect or the level left; in short: as §2
Candida albicans [29] = experiment: Antifungal activity against clinical isolates of Candida albicans 2323 at MIC after 48 hrs by disc diffusion assay; type: functional; in short: as §3
Candida albicans [30] = experiment: Inhibition of ergosterol biosynthesis in Candida albicans ATCC 10261 assessed as ergosterol content at 1/2 MIC after 16 hrs by spectrophotometer analysis; type: functional; set-up: scale not given: the % may be the effect or the level left; in short: as §2
Candida tropicalis [31] = experiment: Inhibition of ergosterol biosynthesis in Candida tropicalis 2029 assessed as ergosterol content at 1/2 MIC after 16 hrs by spectrophotometer analysis; type: functional; set-up: scale not given: the % may be the effect or the level left; in short: as §2
Candida albicans [32] = experiment: Antifungal activity against clinical isolates of Candida albicans 2779 at 2 times MIC after 48 hrs by disc diffusion assay; type: functional; in short: as §3
Candida albicans [33] = experiment: Inhibition of ergosterol biosynthesis in Candida albicans 2779 assessed as ergosterol content at MIC after 16 hrs by spectrophotometer analysis; type: functional; set-up: scale not given: the % may be the effect or the level left; in short: as §2
Candida albicans [34] = experiment: Antifungal activity against clinical isolates of Candida albicans 2779 at MIC after 48 hrs by disc diffusion assay; type: functional; in short: as §3
Candida tropicalis [35] = experiment: Inhibition of ergosterol biosynthesis in Candida tropicalis 2356 assessed as ergosterol content at 1/2 MIC after 16 hrs by spectrophotometer analysis; type: functional; set-up: scale not given: the % may be the effect or the level left; in short: as §2
Candida tropicalis [36] = experiment: Antifungal activity against clinical isolates of Candida tropicalis 2029 by broth microdilution assay; type: functional; in short: as §1
Candida tropicalis [37] = experiment: Antifungal activity against Candida tropicalis ATCC 750 at half MIC after 48 hrs by disc diffusion assay; type: functional; in short: as §3
Candida albicans [38] = experiment: Antifungal activity against Candida albicans ATCC 10261 at half MIC after 48 hrs by disc diffusion assay; type: functional; in short: as §3
Candida albicans [39] = experiment: Antifungal activity against clinical isolates of Candida albicans 2367 by broth microdilution assay; type: functional; in short: as §1
Candida albicans [40] = experiment: Antifungal activity against clinical isolates of Candida albicans 2323 at half MIC after 48 hrs by disc diffusion assay; type: functional; in short: as §3
Candida tropicalis [41] = experiment: Inhibition of ergosterol biosynthesis in Candida tropicalis ATCC 750 assessed as ergosterol content at MIC after 16 hrs by spectrophotometer analysis; type: functional; set-up: scale not given: the % may be the effect or the level left
In short: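 Cells were harvested, washed, and wet pellet weight recorded. Pellets were saponified in 3 mL 25% alcoholic KOH at 85 °C for 1 h, then sterols extracted into n-heptane. Ergosterol is expressed relative to untreated control cells.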

Candida albicans [42] = experiment: Antifungal activity against Candida albicans ATCC 10261 by broth microdilution assay; type: functional; in short: as §1
Candida tropicalis [43] = experiment: Cytotoxicity against Candida tropicalis ATCC 750 at MIC after 24 hrs by WST1 assay
Candida tropicalis [44] = experiment: Antifungal activity against clinical isolates of Candida tropicalis 2356 at 2 times MIC after 48 hrs by disc diffusion assay; type: functional; in short: as §3

Which results are given for `CCc1ccnc(-c2nccn2Cc2nnc(-c3ccc(N)cc3)o2)c1`?
MIC (Candida tropicalis [1]): 16 µg/mL (≈ 46.2 µM); Activity (Candida albicans [2]): 81%; Activity (Candida albicans [3]): 43%; MIC (Candida tropicalis [4]): 125 µg/mL (≈ 361 µM); inhibition zone (IZ) (Candida tropicalis [5]): 0 mm; inhibition zone (IZ) (Candida tropicalis [6]): 9 mm; Activity (Candida albicans [7]): 45%; inhibition zone (IZ) (Candida tropicalis [8]): 8 mm; inhibition zone (IZ) (Candida tropicalis [9]): 5 mm; MIC (Candida albicans [10]): 32 µg/mL (≈ 92.4 µM); inhibition zone (IZ) (Candida tropicalis [11]): 13 mm; Activity (Candida albicans [12]): 87.27%; inhibition zone (IZ) (Candida albicans [13]): 1 mm; inhibition zone (IZ) (Candida albicans [14]): 10 mm; inhibition zone (IZ) (Candida albicans [15]): 7 mm; Activity (Candida tropicalis [16]): 84%; inhibition zone (IZ) (Candida albicans [17]): 5 mm; inhibition zone (IZ) (Candida tropicalis [18]): 2 mm; Activity (Candida tropicalis [19]): 86%; Activity (Candida albicans [20]): 89%; MIC (Candida albicans [21]): 64 µg/mL (≈ 185 µM); inhibition zone (IZ) (Candida tropicalis [22]): 4 mm; inhibition zone (IZ) (Candida albicans [23]): 13 mm; inhibition zone (IZ) (Candida albicans [24]): 2 mm; Activity (Candida tropicalis [25]): 41%; inhibition zone (IZ) (Candida albicans [26]): 7 mm; Activity (Candida albicans [27]): 98%; Activity (Candida albicans [28]): 42%; inhibition zone (IZ) (Candida albicans [29]): 4 mm; Activity (Candida albicans [30]): 57%; Activity (Candida tropicalis [31]): 44%; inhibition zone (IZ) (Candida albicans [32]): 11 mm; Activity (Candida albicans [33]): 81%; inhibition zone (IZ) (Candida albicans [34]): 8 mm; Activity (Candida tropicalis [35]): 52%; MIC (Candida tropicalis [36]): 32 µg/mL (≈ 92.4 µM); inhibition zone (IZ) (Candida tropicalis [37]): 5 mm; inhibition zone (IZ) (Candida albicans [38]): 7 mm; MIC (Candida albicans [39]): 32 µg/mL (≈ 92.4 µM); inhibition zone (IZ) (Candida albicans [40]): 0 mm; Activity (Candida tropicalis [41]): 98%; MIC (Candida albicans [42]): 16 µg/mL (≈ 46.2 µM); Activity (Candida tropicalis [43]): 80.81%; inhibition zone (IZ) (Candida tropicalis [44]): 7 mm
